TRPC6 act: activates the mouse TRPC6 cation channel; 310,000 tested, 0.13% active; B-score at 10 µM; HEK293-TRPC6 membrane potential dye fluorescence; hits give high values; Q61143;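 active = B-score of the integrated fluorescence ratio above library mean plus 3 SD, and starting fluorescence ratio within library mean plus 5 SD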;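 also: higher score means more depolarization so channel activation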
Target sequence (Q61143 whole entry, looked up): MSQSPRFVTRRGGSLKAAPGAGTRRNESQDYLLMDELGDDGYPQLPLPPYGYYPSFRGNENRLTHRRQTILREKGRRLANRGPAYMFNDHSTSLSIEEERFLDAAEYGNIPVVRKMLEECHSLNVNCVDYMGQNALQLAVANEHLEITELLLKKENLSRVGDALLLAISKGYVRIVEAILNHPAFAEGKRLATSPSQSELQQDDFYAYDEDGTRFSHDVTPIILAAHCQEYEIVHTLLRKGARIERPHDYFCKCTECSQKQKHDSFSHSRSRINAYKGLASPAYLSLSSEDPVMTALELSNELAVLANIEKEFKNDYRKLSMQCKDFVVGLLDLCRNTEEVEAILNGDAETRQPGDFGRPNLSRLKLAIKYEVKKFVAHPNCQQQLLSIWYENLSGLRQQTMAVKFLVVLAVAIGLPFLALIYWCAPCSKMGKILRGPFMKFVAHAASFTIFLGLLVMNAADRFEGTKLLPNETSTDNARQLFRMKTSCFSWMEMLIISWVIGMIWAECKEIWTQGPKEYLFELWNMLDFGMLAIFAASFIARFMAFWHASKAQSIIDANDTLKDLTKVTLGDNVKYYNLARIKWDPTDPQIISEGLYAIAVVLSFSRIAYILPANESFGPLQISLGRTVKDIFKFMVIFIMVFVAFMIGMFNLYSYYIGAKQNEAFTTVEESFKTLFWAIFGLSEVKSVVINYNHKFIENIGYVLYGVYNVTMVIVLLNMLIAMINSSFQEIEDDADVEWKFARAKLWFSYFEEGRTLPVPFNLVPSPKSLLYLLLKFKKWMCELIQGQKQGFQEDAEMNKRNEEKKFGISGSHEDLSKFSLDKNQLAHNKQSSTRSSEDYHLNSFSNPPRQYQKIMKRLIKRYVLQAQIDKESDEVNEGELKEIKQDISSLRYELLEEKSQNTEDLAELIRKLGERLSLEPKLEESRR
TRPC4 block: TRPC4 (mouse) channel inhibition | 300,000 tested, 0.39% active | Q9QUQ5 | HEK293 TRPC4beta/mu-opioid, DAMGO-evoked Fluo4 calcium flux; hits give low values | B-score at 10 µM;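 active = B-score over 3 SD under the library average, no early fluorescence shift, positive overall ratio signal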
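Material: HEK293 cells with stable TRPC4beta plus mu-opioid receptor expression / Probe or stimulus: DAMGO in two steps, submaximal then maximal / Compound: single concentration per test compound / Technique: kinetic Fluo4 fluorescence imaging of calcium influx / Read-out: per-well B score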
TRPC4 PAM: allosterically enhances the mouse TRPC4 cation channel. Q9QUQ5. HEK293 TRPC4beta/mu-opioid, DAMGO EC20, Fluo-4 Ca2+ flux; hits give high values. B-score at 10 µM. 310,000 tested, 0.42% active. AID 2227;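 active = B-score of calcium response area above 5 SD of library B-scores, with initial fluorescence ratio within 5 SD of library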;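 also: B-score of integrated fluorescence ratio over time as area under calcium response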
TRPC6 inh: blocks the mouse TRPC6 cation channel; Q61143; AID 2553; 310,000 tested, 1.1% active; HEK293-TRPC6, membrane potential dye, ACh-evoked depolarization; hits give low values; B-score at 10 µM;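 active = B-score under library mean minus 3 SD, initial fluorescence not abnormally high, positive integrated signal ratio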;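 also: B-score derived from integrated fluorescence ratio over the kinetic read; more negative B-score means stronger inhibition of depolarization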
TRPC4 act: activators of mouse TRPC4 channel; 310,000 tested, 0.49% active; B-score at 10 µM; Q9QUQ5; HEK293 TRPC4beta/mu-opioid, Fluo4 calcium fluorescence; hits give high values; AID 2237;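 active = B-score above 5 SD of library B-scores, and initial fluorescence ratio not above library mean plus 5 SD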;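 also: positive B-score marks a calcium rise read as TRPC4 activation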
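Test system: HEK293 cells stably co-expressing mouse TRPC4beta and mu-opioid receptor | Schedule: Fluo4 dye loading 45 min at room temperature, 110 s recording | Measured by: Kinetic Fluo4 calcium fluorescence, 5 s baseline at 1 Hz | Evaluation: B score of integrated ratio | Controls: Buffer (low) and maximal DAMGO (high)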
TRPC4 spec 2: mouse TRPC4 off-target activity of TRPC6 inhibitors, second screen; 920 tested, 42% active; inhibition, % at 10 µM; HEK293 TRPC4/MOR, membrane potential dye fluorescence; channel activated by saturating DAMGO dose; shares compounds with TRPC6 inh;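 active = compounds whose fluorescence signal differed from control wells by over 3 SD, either direction, in both duplicate plates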
TRPC4 spec: tests whether TRPC6 inhibitors also affect mouse TRPC4; shares compounds with TRPC6 inh; HEK293 TRPC4/mu-opioid, membrane potential fluorescence; activity change, negative = inhibition, % at 10 µM; 920 tested, 61% active;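 active = rise or fall in signal beyond 3 SD of buffer-only wells in both replicate plates, either sign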;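 also: integrated kinetic ratio of fluorescence range over baseline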
HEK293 MPD ctr 2-1: second counter-screen for TRPC6 inhibitors: parental HEK293 cells; 920 tested, 31% active; shares compounds with TRPC6 inh; signal change vs control, % at 10 µM; parental HEK293 membrane potential dye fluorescence; maximal acetylcholine challenge after compound addition; AID 2779;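 active = membrane potential signal moving either way by over 3 SD of the maximum-effect control, in both duplicate plates, meaning non-specific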
HEK293 MPD ctr-1: counter-screen for TRPC6 inhibitors: effect in parental HEK293 cells | membrane potential signal change, % at 10 µM | parental HEK293 membrane potential dye fluorescence | 920 tested, 60% active | shares compounds with TRPC6 inh;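 active = membrane potential signal shifting up or down by more than 3 SD of buffer-only wells, on both duplicate plates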
HEK293 MPD ctr-2: checks TRPC6 modulator effects in parental HEK293 cells | shares compounds with TRPC6 inh | membrane potential dye fluorescence | membrane potential signal change, % at 10 µM | 2,400 tested, 51% active | AID 488924;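 active = membrane potential signal moves up or down beyond 5 SD from buffer-only wells, on both duplicate plates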
HEK293 MPD ctr 2-2: second counter-screen for TRPC6 modulators: effect in parental HEK293 cells; shares compounds with TRPC6 inh; membrane potential dye fluorescence; after compound, maximal acetylcholine stimulation; inhibition, % at 10 µM; 2,400 tested, 14% active; AID 488926;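 active = membrane potential signal drops by more than 5 SD from the mean control signal, in both duplicate plates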;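 also: plate controls were acetylcholine ECmax control wells for no effect and buffer only wells for full effect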
TRPC4/MOR mod: tests whether TRPC6 modulators also affect mouse TRPC4; shares compounds with TRPC6 inh; HEK293 TRPC4/mu-opioid, membrane potential fluorescence; AID 488927; percent change from control (negative = decrease, positive = increase), % at 10 µM; 2,400 tested, 69% active;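 active = membrane potential signal moved up or down beyond 5 SD of buffer control wells, in both duplicate plates, actives on both sides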;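 also: plate controls were assay buffer wells for no effect and DAMGO maximal-effect wells for full effect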
TRPC4 ctr inh 2: second check of whether TRPC6 modulators also affect mouse TRPC4; shares compounds with TRPC6 inh; HEK293 TRPC4/mu-opioid, membrane potential dye fluorescence; stimulated with maximal-effect DAMGO; inhibition, % at 10 µM; 2,400 tested, 55% active;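 active = drop in membrane potential signal beyond 5 SD of the control wells in both duplicate plates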;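 also: TRPC4 counter screen for TRPC6 hits run under conditions tuned for TRPC6 not TRPC4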
TRPC6 block conf: confirmation of mouse TRPC6 inhibitors; shares compounds with TRPC6 inh; HEK293-TRPC6, membrane potential dye, ACh-evoked depolarization; inhibition, % at 10 µM; 3,300 tested, 43% active; AID 488960;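 active = fluorescence ratio falls more than 5 SD below the full-stimulation control mean, in both duplicate runs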;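 also: integrated fluorescence ratio of peak minus minimum over baseline after agonist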
TRPC6 act confirm: confirmation of mouse TRPC6 activators | HEK293-TRPC6 membrane potential dye fluorescence, FDSS | activation, % at 10 µM | shares compounds with TRPC6 inh | 2,800 tested, 11% active;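 active = ratio signal rise beyond 5 SD above unstimulated control wells' mean, seen in both duplicate runs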;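 also: plate controls were buffer EC0 wells for no effect and acetylcholine ECmax response for full effect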
The depositor's hits bear a star. Hits are enriched below; roughly 2.3% of the tested compounds scored in any of these assays.

Results for OC(C#CCN1CCCCCC1)(c1ccccc1)c1cccnc1 (stereo not drawn) ?
TRPC6 act: inactive; TRPC4 block: inactive; TRPC4 PAM: inactive; TRPC6 inh: -7.28*; TRPC4 act: inactive; TRPC4 spec 2: inactive; TRPC4 spec: 3.4%*; HEK293 MPD ctr 2-1: 8.5%*; HEK293 MPD ctr-1: 4.8%*; TRPC6 block conf: 63.4%*

Results for COc1cccc(OCC(O)CN2CCC(CN3C(=O)c4cccc5cccc(c45)C3=O)CC2)c1 (stereo not drawn) ?
TRPC6 act: inactive; TRPC4 block: inactive; TRPC4 PAM: inactive; TRPC6 inh: -10.2*; TRPC4 act: inactive; TRPC4 spec 2: 62.0%*; TRPC4 spec: -14.0%*; HEK293 MPD ctr 2-1: inactive; HEK293 MPD ctr-1: -138.0%*; TRPC6 block conf: inactive; TRPC6 act confirm: inactive

Results for COC(=O)c1[nH]c2cc(C)ccc2c1NC(=O)CN1CCCc2ccccc21 ?
TRPC6 act: inactive; TRPC4 block: inactive; TRPC4 PAM: inactive; TRPC6 inh: -11*; TRPC4 act: inactive; TRPC4 spec 2: inactive; TRPC4 spec: -10.5%*; HEK293 MPD ctr 2-1: inactive; HEK293 MPD ctr-1: inactive; TRPC6 block conf: inactive; TRPC6 act confirm: inactive

How did CCN(CC)CCN(C(=O)Cn1nnc(-c2ccc(C)o2)n1)C(C(=O)NC1CCCC1)c1ccc(F)cc1 (stereo not drawn) do in these assays?
TRPC6 act: 29.6*; TRPC4 block: inactive; TRPC4 PAM: inactive; TRPC6 inh: inactive; TRPC4 act: inactive; HEK293 MPD ctr-2: 343.0%*; HEK293 MPD ctr 2-2: inactive; TRPC4/MOR mod: 67.5%*; TRPC4 ctr inh 2: 43.5%*; TRPC6 block conf: inactive; TRPC6 act confirm: 192.0%*

How did CCN1CCN(S(=O)(=O)c2ccc(Cl)c(C(=O)N(C)CCOc3ccc(Cl)cc3)c2)CC1 do in these assays?
TRPC6 act: inactive; TRPC4 block: inactive; TRPC4 PAM: inactive; TRPC6 inh: inactive; TRPC4 act: inactive

How did CCCCCOC(=O)c1ccc(NC(=O)c2ccco2)cc1 do in these assays?
TRPC6 act: inactive; TRPC4 block: inactive; TRPC4 PAM: inactive; TRPC6 inh: -13.2*; TRPC4 act: inactive; TRPC4 spec 2: inactive; TRPC4 spec: inactive; HEK293 MPD ctr 2-1: inactive; HEK293 MPD ctr-1: inactive; TRPC6 block conf: inactive; TRPC6 act confirm: inactive

How did CCN(Cc1ccccc1)C(=O)CCS(=O)(=O)c1ccc2c(c1)n(C)c(=O)c(=O)n2C do in these assays?
TRPC6 act: inactive; TRPC4 block: inactive; TRPC4 PAM: inactive; TRPC6 inh: inactive; TRPC4 act: inactive

Results for C=CCn1c(SCC(=O)c2cc(C)n(CC3CCCO3)c2C)nnc1-c1ccccc1 (stereo not drawn) ?
TRPC6 act: 16*; TRPC4 block: inactive; TRPC4 PAM: inactive; TRPC6 inh: inactive; TRPC4 act: inactive; HEK293 MPD ctr-2: 110.5%*; HEK293 MPD ctr 2-2: inactive; TRPC4/MOR mod: 26.5%*; TRPC4 ctr inh 2: inactive; TRPC6 act confirm: 82.5%*

How did O=C(CSc1nnc(NC(=O)c2ccccc2)s1)NCc1ccco1 do in these assays?
TRPC6 act: inactive; TRPC4 block: inactive; TRPC4 PAM: inactive; TRPC6 inh: inactive; TRPC4 act: inactive

What do the screens show for `CN1CCN(c2nc(-c3cccc([N+](=O)[O-])c3)nc3ccccc23)CC1`?
TRPC6 act: inactive; TRPC4 block: inactive; TRPC4 PAM: inactive; TRPC6 inh: -6.13*; TRPC4 act: inactive; HEK293 MPD ctr-2: -206.5%*; HEK293 MPD ctr 2-2: inactive; TRPC4/MOR mod: -43.0%*; TRPC4 ctr inh 2: 63.0%*; TRPC6 block conf: 54.0%*; TRPC6 act confirm: inactive

How did CC(C)C(C)NC(=O)COC(=O)C1CCN(S(=O)(=O)c2ccc3c(c2)OCCO3)CC1 (stereo not drawn) do in these assays?
TRPC6 act: inactive; TRPC4 block: inactive; TRPC4 PAM: inactive; TRPC6 inh: -6.38*; TRPC4 act: inactive; HEK293 MPD ctr-2: inactive; HEK293 MPD ctr 2-2: inactive; TRPC4/MOR mod: 7.0%*; TRPC4 ctr inh 2: inactive; TRPC6 block conf: inactive; TRPC6 act confirm: inactive

Results for C#CC[N+](C)(C)CCCCCCCCCCCC ?
TRPC6 act: inactive; TRPC4 block: inactive; TRPC4 PAM: inactive; TRPC6 inh: -5.13*; TRPC4 act: inactive; HEK293 MPD ctr-2: inactive; HEK293 MPD ctr 2-2: inactive; TRPC4/MOR mod: 19.0%*; TRPC4 ctr inh 2: 45.0%*; TRPC6 block conf: 60.0%*

What do the screens show for `CCCCOc1ccc(CN=C(N)N)cc1Cl`?
TRPC6 act: inactive; TRPC4 block: inactive; TRPC4 PAM: inactive; TRPC6 inh: inactive; TRPC4 act: inactive

What do the screens show for `Cc1ccc(C)c(N(CC(=O)NC2CCCC2)C(=O)c2oc(C(C)(C)C)cc2C)c1`?
TRPC6 act: inactive; TRPC4 block: inactive; TRPC4 PAM: inactive; TRPC6 inh: inactive; TRPC4 act: inactive

Results for C[C@H](NC(=O)c1ccccc1Cl)C(=O)OCC(=O)NNC(=O)c1cccs1 ?
TRPC6 act: inactive; TRPC4 block: inactive; TRPC4 PAM: inactive; TRPC6 inh: inactive; TRPC4 act: inactive
